Assay results reported in ChEMBL document CHEMBL2202995, “Synthesis and SAR study of 4,5-diaryl-1H-imidazole-2(3H)-thione derivatives, as potent 15-lipoxygenase inhibitors” (Bioorg Med Chem, 2012).

Assays:
[1] = tested on: Radical scavenging activity; test: Antioxidant activity of compound assessed as DPPH radical scavenging activity by colorimetric method; assay type: functional
Procedure, shortened: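 DPPH colorimetric scavenging assay: DPPH solution mixed with an equal volume of compound dissolved in ethanol, several dilutions tested, ethanol as control. After 30 min at room temperature, absorbance read at 517 nm. IC50 obtained by regression analysis of the mean values.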

[2] = Inhibition of soybean 15-LOX assessed as peroxide level by DMAB-MBTH method; design: species or system Glycine max
Procedure, shortened: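 Soybean lipoxygenase (SLO, 40,000 units/mL, 25 µL) and compound in ethanol preincubated 5 min at room temperature in 50 mM phosphate buffer pH 7.0; ethanol-only control. Reaction started with linoleic acid substrate in ethanol/100 mM KOH. After 7 min, 50 mM DMAB in 100 mM phosphate pH 7.0 was added, then MBTH/hemoglobin in phosphate pH 5.0, as colorimetric peroxide read-out.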

SMILES	IC50 [1]	IC50 [2]
COc1ccc(-c2[nH]c(=S)[nH]c2-c2ccccc2)cc1	87.4 µM	13.7 µM
S=c1[nH]c(-c2ccccc2)c(-c2ccc(Cl)cc2)[nH]1	30.3 µM	24.9 µM
CSc1ccc(-c2[nH]c(=S)[nH]c2-c2ccccc2)cc1	90 µM	5.7 µM
CN(C)c1ccc(-c2[nH]c(=S)[nH]c2-c2ccc(Cl)cc2)cc1	15.9 µM	22.3 µM
COc1ccc(-c2[nH]c(=S)[nH]c2-c2ccc(N(C)C)cc2)cc1	15.2 µM	9.4 µM
COc1ccc(-c2[nH]c(=S)[nH]c2-c2ccc(F)cc2)cc1	57.2 µM	11 µM
COc1ccc(-c2[nH]c(=S)[nH]c2-c2ccc(Cl)cc2)cc1	14 µM	4.7 µM
CSc1ccc(-c2[nH]c(=S)[nH]c2-c2ccc(F)cc2)cc1	49 µM	136 µM
CSc1ccc(-c2[nH]c(=S)[nH]c2-c2ccc(Cl)cc2)cc1	21.2 µM	19.7 µM
COc1ccc(-c2nc(SC)[nH]c2-c2ccc(Cl)cc2)cc1	> 250 µM	> 250 µM
S=c1[nH]c(-c2ccccc2)c(-c2ccccc2)[nH]1	49.2 µM	15.2 µM
Fc1ccc(-c2[nH]c(=S)[nH]c2-c2ccc(F)cc2)cc1	143 µM	23.4 µM
S=c1[nH]c(-c2ccc(Cl)cc2)c(-c2ccc(Cl)cc2)[nH]1	107 µM	62 µM
COc1ccc(-c2nc(S)[nH]c2-c2ccc(OC)cc2)cc1	15.5 µM	14.7 µM
Cc1nc(N2CCN(C)CC2)nc2c1Nc1ccccc1S2		34.2 µM
CC(Cc1ccc(O)c(O)c1)C(C)Cc1ccc(O)c(O)c1 (stereo not given) [NORDIHYDROGUAIARETIC ACID]	6.2 µM	
